Series [1] has as its target T1, D3R (Homo sapiens, UniProt P35462). Particulars: BRET assay; cited from earlier work.
Series [2] concerns the target T1, D3R. Nature of the series: β-arrestin recruitment assay. In kind it is cell-based. Particulars: Figure 2. Put shortly:
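HEK293T cells were transiently transfected (polyethylenimine) with D3R–Rluc8 (C-terminal), mVenus–β-arrestin 2 (N-terminal) and GRK2, and assayed ~48 h later. Cells in PBS + 5 mM glucose got coelenterazine H (5 µM) for 8 min, then test compound (final 10 pM–100 µM). BRET1 (510–540/485 nm) was read at 30 min, normalized to vehicle (0%) and dopamine (100%), and fitted sigmoidally.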

For series [3], the target named is T1, D3R. Nature of the series: Go BRET activation assay. In kind it is cell-based. The following applies: for Functional efficacy class: Go BRET activation assay, Figure 1.
The conditions of series [4]: dogs; cited from earlier work.

T1 sequence (P35462 whole entry): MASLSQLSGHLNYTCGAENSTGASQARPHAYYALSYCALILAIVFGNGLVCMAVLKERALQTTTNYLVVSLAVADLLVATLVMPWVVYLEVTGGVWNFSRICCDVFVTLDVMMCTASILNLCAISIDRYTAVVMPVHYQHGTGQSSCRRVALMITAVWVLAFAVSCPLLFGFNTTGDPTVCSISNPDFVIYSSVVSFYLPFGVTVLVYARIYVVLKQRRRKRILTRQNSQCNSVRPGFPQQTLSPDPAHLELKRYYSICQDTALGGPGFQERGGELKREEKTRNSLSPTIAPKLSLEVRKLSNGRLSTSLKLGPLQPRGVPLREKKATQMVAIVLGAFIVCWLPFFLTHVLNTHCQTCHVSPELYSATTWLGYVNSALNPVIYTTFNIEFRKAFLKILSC

Take `Clc1cccc(N2CCNCC2)c1Cl` [2,3-diCl-phenylpiperazine, 1-(2,3-dichlorophenyl)piperazine]: the “Emax (% of dopamine efficacy)” value on D3R [1] was 57.3%. On to `O=C(NCC[C@@H](O)CN1CCN(c2cccc(Cl)c2Cl)CC1)c1cnc2ccccc2c1` [(R)-4, (R)-N-(4-(4-(2,3-Dichlorophenyl)piperazin-1-yl)-3-hydroxybutyl)quinoline-3-carboxamide], for which, on D3R [2], the Functional efficacy class result is recorded as “antagonists”. For `O=C(NCC[C@@H](O)CN1CCN(c2cccc(Cl)c2Cl)CC1)c1cc2ccccc2[nH]1` [(R)-9], the Functional efficacy class entry on D3R [2] is recorded as “antagonists”. As for `O=C(NCC[C@H](O)CN1CCN(c2cccc(Cl)c2Cl)CC1)c1cnc2ccccc2c1` [(S)-4, (S)-N-(4-(4-(2,3-Dichlorophenyl)piperazin-1-yl)-3-hydroxybutyl)quinoline-3-carboxamide], the Functional efficacy class result at D3R [3] and at D3R [2] was “partial agonists” throughout.

Take `CC[C@H](O)CN1CCN(c2cccc(Cl)c2Cl)CC1` [(S)-6, (S)-1-(4-(2,3-Dichlorophenyl)piperazin-1-yl)butan-2-ol]: the Functional efficacy class result at D3R [3] and at D3R [2] was “partial agonists” each time. As for `O=C(NCC[C@H](O)CN1CCN(c2cccc(Cl)c2Cl)CC1)c1cc2ccccc2[nH]1` [(S)-9], the Functional efficacy class entry on D3R [3] and at D3R [2] was “partial agonists” throughout. For the molecule `O=C(NCCCCN1CCN(c2cccc(Cl)c2Cl)CC1)c1cc2ccccc2[nH]1` [Compound 10], the Emax at D3R [3] (HEK-293T, read-out: Emax (% of dopamine efficacy)) was determined as 16%. As for `Cc1ncoc1-c1nnc(SCCCN2CC3CC3(c3ccc(C(F)(F)F)cc3F)C2)n1C` (centres unmarked) [GSK598,809, 1-(2-fluoro-4-trifluoromethyl-phenyl)-3-{3-[4-methyl-5-(4-methyl-oxazol-5-yl)-4H-[1,2,4]triazol-3-ylsulfanyl]-propyl}-3-aza-bicyclo[3.1.0]hexane], the “Effect on cocaine-mediated increases in blood pressure and heart rate” value in series [4] was “potentiate cocaine-mediated increases in blood pressure and heart rate”.
